Compound activity from PubChem.
FXIIa inh 1536: blocks human coagulation factor XIIa protease activity | P00748 | purified FXIIa, Boc-QGR-AMC fluorogenic substrate, 2 h | inhibition, % at 5 µM | actives 0.3% (n = 220,000) | AID 800; in the data active means inhibition above about 40%
FXIa inh: inhibitors of human coagulation factor XIa | purified FXIa, Boc-Glu-Ala-Arg-AMC fluorogenic substrate | inhibition, % at 5 µM | actives 0.14% (n = 220,000) | AID 798;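 active means inhibition of at least 40%; inactive means inhibition below 40%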;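 further: fluorescence of freed AMC excited at 355 nm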
Furin inh: inhibitors of human furin. purified furin, fluorogenic substrate cleavage. inhibition, % at 20 µM or 30 µM. actives 0.061% (n = 220,000). AID 463115; in the data active means inhibition above about 25%
thrombin 1536: inhibitors of human thrombin | actives 0.26% (n = 220,000) | AID 1046 | P00734 | inhibition, % at 5 µM | alpha-thrombin, Boc-VPR-AMC fluorogenic substrate cleavage;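 active means inhibition at or above 40%; inactive means inhibition below 40%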
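Material: Human alpha-thrombin protein | Buffer or medium: pH 7.5 Tris-saline with Tween 20 | Reagent: Boc-VPR-AMC substrate, 15 µM final | Schedule: Reaction at ambient temperature | Detection: AMC fluorescence at 355 nm excitation and 460 nm emission | Evaluation: Percent inhibition scaled between no-compound controls and no-enzyme blanks | Controls: no-compound enzyme wells and no-enzyme blanks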
KLK5 inh: inhibitors of human kallikrein 5. Q9Y337. recombinant hK5, fluorogenic AMC substrate cleavage. inhibition, % at 5 µM. actives 0.59% (n = 210,000). AID 873;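 active means inhibition of 40% or more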
Target sequence (Q9Y337 67-293 limits assumed): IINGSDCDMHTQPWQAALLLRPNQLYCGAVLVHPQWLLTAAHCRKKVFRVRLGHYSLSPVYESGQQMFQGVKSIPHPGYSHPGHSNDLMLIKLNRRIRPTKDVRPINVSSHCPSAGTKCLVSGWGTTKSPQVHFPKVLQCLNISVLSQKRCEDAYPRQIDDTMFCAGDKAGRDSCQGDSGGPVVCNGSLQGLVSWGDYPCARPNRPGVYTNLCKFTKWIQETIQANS
Large screens that a line does not name were inactive. Compounds with a hit are over-represented: about 1.1% of the library has one in this group of screens.

CC(=O)Cc1nsc(NC(=O)c2ccc(-c3cccc(C(F)(F)F)c3)o2)n1	none
Cc1csc(NC(=O)c2cccn2C)n1	none
CCN=C1SC(CC(=O)NCc2ccccc2)C(=O)N1CC (stereo not drawn)	none
CC(C)C(NC(=O)c1ccccc1)C(=O)N/N=C\c1ccco1 (stereo not drawn)	none
CC(=O)N1CCN(S(=O)(=O)c2ccc(Cl)cc2F)CC1	none
Cn1c(SCC(=O)NNC(=S)Nc2ccccc2)nnc1-c1ccncc1	thrombin 1536 50
CCOC(=O)c1c(C)[nH]c(C)c1C(=O)COC(=O)/C=C/c1cccc(F)c1	KLK5 inh 52
CC(=O)Cc1nsc(NC(=O)c2cccc(F)c2)n1	KLK5 inh 52
O=C1CC(c2cccs2)c2cc3c(cc2N1)OCO3 (stereo not drawn)	KLK5 inh 46
CC1(C)CC2CC(C)(CN2CC(=O)C(C#N)c2ccccc2)C1 (stereo not drawn)	KLK5 inh 115
Cc1cc(Nc2ccc(Br)cc2)n2nc(C)nc2n1	none
O=C(NCc1ccc2c3c(cccc13)C(=O)N2)c1cccs1	FXIIa inh 1536 42, FXIa inh 57, KLK5 inh 56
O=C(c1ccc(N2CCCCC2)c([N+](=O)[O-])c1)N(c1ccccn1)c1ccccn1	thrombin 1536 43
N#Cc1ccc(C(=O)Nc2ccc([N+](=O)[O-])cc2)c(F)c1	none
O=C(NNC(=O)c1cccnc1)Nc1ccc([N+](=O)[O-])cc1	KLK5 inh 42
NC(N)=Nc1nc2ccc(Cl)cc2c(=O)[nH]1	none
Cc1cc(Nc2ccc(C)c(C)c2)n2nc(C)nc2n1	FXIIa inh 1536 42
CC(Oc1cc(F)ccc1[N+](=O)[O-])C(=O)N(C)CC(=O)Nc1ccccc1C(F)(F)F (stereo not drawn)	none
O=C(O)c1cccc(N2CCCC2=O)c1	none
CC1CN(S(=O)(=O)c2cccc3nsnc23)CC(C)O1 (stereo not drawn)	none
CC(=O)c1c(NCc2ccccc2)nc(=O)n(-c2ccccc2)c1C	KLK5 inh 70
Cc1nnc(NC(=O)c2cccc(F)c2)s1	KLK5 inh 44
COc1ccc(N2CCN(C(=O)C34CCC(C)(C(=O)C3)C4(C)C)CC2)cc1 (stereo not drawn)	none
CC(C(=O)Nc1ccc(S(=O)(=O)N2CCOCC2)cc1)N1C(=O)C2CC=CCC2C1=O (stereo not drawn)	none
COc1ccc(C(=O)Nc2ccc(Cl)cc2C(=O)NCc2ccco2)cc1OC	none
CCCCNC(=O)CSc1nc2ccc(N3CCOCC3)cc2c(=O)n1Cc1ccc(OC)cc1	none (no result: KLK5 inh)
CCOC(=O)c1sc2nccc(OC)c2c1N=CN(C)C	none
CC1Cc2ccccc2N1S(=O)(=O)c1cccc2nsnc12 (stereo not drawn)	FXIIa inh 1536 43
Cc1ccc2nc(SCC(=O)Nc3cccc(S(N)(=O)=O)c3)[nH]c2c1	KLK5 inh 93
O=C(N/N=C/c1ccncc1)c1nn(Cc2ccccc2)c(=O)c2ccccc12	none
CN(c1ccc(C(=O)NCc2ccccc2)cc1)S(C)(=O)=O	KLK5 inh 40
COCCn1c(C(C)C)nc2ccccc21	none
Cc1csc(SC(C)C(=O)NCc2ccc3c(c2)OCO3)n1 (stereo not drawn)	none
Cc1onc(-c2c(F)cccc2Cl)c1-c1nnc(-c2ccc(C(F)(F)F)cc2)o1	FXIIa inh 1536 57
NS(=O)(=O)c1cccc(NC(=O)CSc2nc3ccccc3[nH]2)c1	none
Cc1ccc(C)c(N2CCN(C(=O)CN(C)S(=O)(=O)c3ccc4c(c3)CCC(=O)N4)CC2)c1	KLK5 inh 53
CCCCN(C)C(=O)CS(=O)(=O)Cc1nc(-c2cccc(OC)c2)oc1C	KLK5 inh 44
Cc1nnc(SCc2nnc(-c3ccccc3Br)o2)n1-c1ccccc1	thrombin 1536 41
CC(C)C(NC(=O)C(Cc1ccccc1)NC(=O)OCc1ccccc1)C(=O)O (stereo not drawn)	FXIa inh 47
Cc1ccc(C)c(-n2c(-c3csc(C)c3C)n[nH]c2=S)c1	none
Cc1nc(=O)c(-c2ccccc2)c(C)n1CC1CCCO1 (stereo not drawn)	KLK5 inh 74
Nc1nnc(SCC(=O)Nc2ccccc2)s1	none
CC1CCc2[nH]nc(C(=O)O)c2C1 (stereo not drawn)	thrombin 1536 78
CCCn1c(NCc2cccs2)nc2ccccc21	KLK5 inh 56
CCCC(=O)OCC(=O)Nc1ccc2c(c1)OCO2	none
Cc1ccc2c(C)c(C(=O)Nc3nnc(C)s3)oc2c1	FXIIa inh 1536 40
O=Cc1ccc(OCC(=O)Nc2ccccc2C(F)(F)F)cc1	FXIIa inh 1536 64
O=C1OC(c2ccccc2)c2ccc3ccccc3c21 (stereo not drawn)	none
CC(=O)c1c(NCCc2ccccc2)nc(=S)n(-c2ccccc2)c1C	none
CC1(C)CC(=O)C(C=Nc2ccccc2Sc2ccccc2)=C(O)C1	KLK5 inh 44
Cc1ccccc1NC(=O)Nc1ccccc1Br	thrombin 1536 47
Cn1ncc(Cl)c1C(=O)N1CCN(C(=O)c2ccco2)CC1	none
CCN(C(=O)COc1ccc(C)nc1[N+](=O)[O-])C1CCS(=O)(=O)C1 (stereo not drawn)	none
S=C(Nc1cccc(Cl)c1Cl)N1CCC2(CC1)OCCO2	none
O=C(NCCCn1ccnc1)c1ccc(N2CCCCC2)c([N+](=O)[O-])c1	none
Cc1ccc(C)c(-c2nc3cc(N)ccc3o2)c1	FXIIa inh 1536 41
O=C(NNC(=O)c1ccncc1)Nc1ccc([N+](=O)[O-])cc1	none
C=CCn1c(SCc2c(C)noc2C)nc2cc(C(=O)O)ccc2c1=O	thrombin 1536 46
S=C(NCC1CCCO1)Nc1cccc(Cl)c1 (stereo not drawn)	none
Cc1ccc(N=Cc2c(O)n(-c3ccc4c(c3)OCO4)c(=O)c3ccccc23)cc1	FXIIa inh 1536 43
O=C(CN(Cc1ccccc1F)C(=O)Cn1nnc(-c2cccs2)n1)NCC1CCCO1 (stereo not drawn)	KLK5 inh 53
CCOc1ccc(C(=O)NCC(=O)OC(C)C(=O)NCc2ccco2)cc1OCC (stereo not drawn)	thrombin 1536 64, KLK5 inh 55
Cc1noc(C)c1CSc1nc2ccccc2c(=O)n1-c1ccccc1	none
CCC(CO)n1c(SCc2cc(=O)oc3cc(C)ccc23)nc2ccccc2c1=O (stereo not drawn)	FXIIa inh 1536 42
COc1cccc(NC(=S)N(CCCN2CCN(C)CC2)Cc2ccco2)c1	none
C/C(CC(=O)NCCCN1CCOCC1)=N\NC(=O)COc1ccc(C)cc1	KLK5 inh 47
CN(C)C(=O)COC(=O)c1ccccc1OCC(=O)Nc1ccc(SC(F)F)cc1	none
Cn1cccc1C(=O)Nc1nc(-c2ccccn2)cs1	FXIa inh 47
CCn1nnnc1SCC(=O)Nc1ccc2c(c1)OCO2	none
C/C(CC(=O)NCCCN1CCOCC1)=N\NC(=O)COc1ccc(Cl)cc1	none
CC1Cc2ccccc2N1CC(=O)NCc1ccccc1Cl (stereo not drawn)	none
CCCCn1c(NCc2cccs2)nc2ccccc21	none
CC1(C)CC(=O)C(/C=N/n2cnc3ccccc3c2=O)=C(O)C1	Furin inh 79
